This note sets out measurements from paper PMC3282045 (Biochemistry, 2012).

Data set [1] has as its target T1, human sulfite oxidase (HSO, human SO) (Homo sapiens, UniProt P51687).
T1 sequence (P51687 80-545): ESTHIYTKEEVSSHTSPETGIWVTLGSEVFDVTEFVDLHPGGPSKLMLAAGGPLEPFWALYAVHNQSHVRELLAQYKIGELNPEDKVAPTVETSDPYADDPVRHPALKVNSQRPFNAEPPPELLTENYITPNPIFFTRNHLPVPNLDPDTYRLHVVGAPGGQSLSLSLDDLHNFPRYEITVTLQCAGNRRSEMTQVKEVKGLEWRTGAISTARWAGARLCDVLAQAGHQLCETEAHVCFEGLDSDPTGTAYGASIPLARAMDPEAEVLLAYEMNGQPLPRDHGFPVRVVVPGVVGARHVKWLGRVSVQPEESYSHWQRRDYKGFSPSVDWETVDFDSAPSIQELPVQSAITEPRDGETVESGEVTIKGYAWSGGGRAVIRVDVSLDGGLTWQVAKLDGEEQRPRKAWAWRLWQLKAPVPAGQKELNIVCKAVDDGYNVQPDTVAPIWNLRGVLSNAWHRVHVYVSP
In words: stopped-flow heme reduction. In kind it is biochemical. Particulars: read-out: Kd^sulfite; pH 8.5, 25 °C, anaerobic, no cyt c. The method, boiled down: (§1)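 Recombinant enzyme expressed in E. coli TP1000 and purified. Anaerobic stopped-flow at 25 °C (dead-time <1.5 ms, 10 mm path), with argon-sparged solutions prepared in an anaerobic chamber. Enzyme at 0.3–0.8 μM was mixed with varied sulfite, no cyt c. Heme Soret change followed at 425 or 430 nm. Traces were fitted to single or double exponentials for kobs, then kobs versus sulfite fitted hyperbolically for kred and Kd.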

The target of data set [2] is T2, human sulfite oxidase (HSO, human SO) (Homo sapiens, UniProt P51687, R529Q).
T2 sequence (P51687 80-545 R529Q): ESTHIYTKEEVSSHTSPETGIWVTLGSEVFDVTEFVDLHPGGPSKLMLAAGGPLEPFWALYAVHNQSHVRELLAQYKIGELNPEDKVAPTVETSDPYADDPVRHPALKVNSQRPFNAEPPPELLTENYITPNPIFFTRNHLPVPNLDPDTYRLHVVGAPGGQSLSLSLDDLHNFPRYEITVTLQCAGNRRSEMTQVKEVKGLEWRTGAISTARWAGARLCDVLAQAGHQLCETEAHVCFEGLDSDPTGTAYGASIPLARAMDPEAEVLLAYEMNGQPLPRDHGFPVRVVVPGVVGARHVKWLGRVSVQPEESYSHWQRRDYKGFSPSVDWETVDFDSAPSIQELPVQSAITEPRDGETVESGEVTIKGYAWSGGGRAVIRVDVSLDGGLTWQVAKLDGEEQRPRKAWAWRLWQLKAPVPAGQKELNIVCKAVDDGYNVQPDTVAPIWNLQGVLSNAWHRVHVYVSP
The data set can be described thus: stopped-flow heme reduction. In kind it is biochemical. The note with it: read-out: Kd^sulfite; pH 8.5, 25 °C, anaerobic, no cyt c. The method, boiled down: as §1

Data set [3] deals with T3, chicken sulfite oxidase (CSO, recombinant chicken SO) (Gallus gallus, UniProt P07850).
T3 sequence (P07850 1-459): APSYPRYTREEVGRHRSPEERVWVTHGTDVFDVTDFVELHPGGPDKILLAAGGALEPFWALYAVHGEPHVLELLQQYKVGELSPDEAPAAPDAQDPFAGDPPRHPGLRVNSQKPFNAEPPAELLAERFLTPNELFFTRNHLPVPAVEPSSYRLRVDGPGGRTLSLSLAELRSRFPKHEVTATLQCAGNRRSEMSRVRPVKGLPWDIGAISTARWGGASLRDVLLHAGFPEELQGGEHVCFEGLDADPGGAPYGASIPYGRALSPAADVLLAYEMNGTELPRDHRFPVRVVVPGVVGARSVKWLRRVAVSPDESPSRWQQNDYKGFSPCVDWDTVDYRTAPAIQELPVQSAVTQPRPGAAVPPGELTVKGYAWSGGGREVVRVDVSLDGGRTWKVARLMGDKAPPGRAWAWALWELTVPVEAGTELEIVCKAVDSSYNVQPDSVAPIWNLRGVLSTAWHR
In words: steady-state cytochrome c reduction at […] nm. Particulars: read-out: Km^sulfite; pH 8.5, 25 °C, horse heart cyt c. In kind it is biochemical.

Data set [4] addresses T4, human sulfite oxidase (HSO, human SO) (Homo sapiens, UniProt P51687, R529M).
T4 sequence (P51687 80-545 R529M): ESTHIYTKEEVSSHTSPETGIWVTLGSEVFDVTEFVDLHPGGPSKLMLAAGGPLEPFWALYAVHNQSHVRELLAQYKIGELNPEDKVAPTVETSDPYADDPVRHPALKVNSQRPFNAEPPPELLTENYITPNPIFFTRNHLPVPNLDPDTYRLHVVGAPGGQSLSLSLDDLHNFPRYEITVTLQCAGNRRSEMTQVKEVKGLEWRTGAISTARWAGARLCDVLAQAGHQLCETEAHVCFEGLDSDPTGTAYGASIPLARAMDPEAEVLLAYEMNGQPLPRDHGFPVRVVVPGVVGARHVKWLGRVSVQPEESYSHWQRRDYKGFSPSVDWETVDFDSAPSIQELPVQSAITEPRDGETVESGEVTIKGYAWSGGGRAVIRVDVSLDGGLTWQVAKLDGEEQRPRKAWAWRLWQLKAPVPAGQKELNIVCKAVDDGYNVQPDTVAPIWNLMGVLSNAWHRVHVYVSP
In words: stopped-flow heme reduction. In kind it is biochemical. The note with it: read-out: Kd^sulfite; pH 8.5, 25 °C, anaerobic, no cyt c. Put shortly: as §1

Substrate in data set [5]: O=S(O)O
In words: purified protein. Particulars: pH 8.5, 25 °C, horse heart cyt c. In kind it is biochemical, Homo sapiens.

Substrate in data set [6]: O=[N+]([O-])O
The data set can be described thus: purified protein. It counts as biochemical, Homo sapiens. The note with it: pH 8.5, 25 °C, anaerobic, dithionite-reduced methyl viologen.

For orientation: Kd means the constant that tells how readily two partners part at equilibrium. As usually defined, the Km is the substrate concentration at which the rate is half of its maximum. As to `O=S(O)O` [sulfite], the values for the Kd in data set [1], in data set [2] and in data set [4] were 6.72 µM, 227 µM and 73.4 µM, respectively. For the same molecule, the Km in data set [3] came out at 8.53 µM.

B1: human sulfite oxidase (HSO, human SO) (Homo sapiens; V531M) (protein)
chain: ESTHIYTKEEVSSHTSPETGIWVTLGSEVFDVTEFVDLHPGGPSKLMLAAGGPLEPFWALYAVHNQSHVRELLAQYKIGELNPEDKVAPTVETSDPYADDPVRHPALKVNSQRPFNAEPPPELLTENYITPNPIFFTRNHLPVPNLDPDTYRLHVVGAPGGQSLSLSLDDLHNFPRYEITVTLQCAGNRRSEMTQVKEVKGLEWRTGAISTARWAGARLCDVLAQAGHQLCETEAHVCFEGLDSDPTGTAYGASIPLARAMDPEAEVLLAYEMNGQPLPRDHGFPVRVVVPGVVGARHVKWLGRVSVQPEESYSHWQRRDYKGFSPSVDWETVDFDSAPSIQELPVQSAITEPRDGETVESGEVTIKGYAWSGGGRAVIRVDVSLDGGLTWQVAKLDGEEQRPRKAWAWRLWQLKAPVPAGQKELNIVCKAVDDGYNVQPDTVAPIWNLRGMLSNAWHRVHVYVSP
By kcat is commonly meant the number of substrate molecules converted per active site and unit of time at saturation. B1: in “purified protein [5]”, the Km is 3.54 µM and the kcat was 15.8 s⁻¹.

B2: human sulfite oxidase (HSO, human SO) (Homo sapiens) (protein)
chain: ESTHIYTKEEVSSHTSPETGIWVTLGSEVFDVTEFVDLHPGGPSKLMLAAGGPLEPFWALYAVHNQSHVRELLAQYKIGELNPEDKVAPTVETSDPYADDPVRHPALKVNSQRPFNAEPPPELLTENYITPNPIFFTRNHLPVPNLDPDTYRLHVVGAPGGQSLSLSLDDLHNFPRYEITVTLQCAGNRRSEMTQVKEVKGLEWRTGAISTARWAGARLCDVLAQAGHQLCETEAHVCFEGLDSDPTGTAYGASIPLARAMDPEAEVLLAYEMNGQPLPRDHGFPVRVVVPGVVGARHVKWLGRVSVQPEESYSHWQRRDYKGFSPSVDWETVDFDSAPSIQELPVQSAITEPRDGETVESGEVTIKGYAWSGGGRAVIRVDVSLDGGLTWQVAKLDGEEQRPRKAWAWRLWQLKAPVPAGQKELNIVCKAVDDGYNVQPDTVAPIWNLRGVLSNAWHRVHVYVSP
Regarding B2, the Km in the data set “purified protein [5]” worked out at 8.25 µM; in the data set “purified protein [6]” it was 43000 µM. The catalytic constant (kcat) in the data set “purified protein [5]” is 26.9 s⁻¹; in “purified protein [6]” it was under 0.1 s⁻¹.

B3: human sulfite oxidase (HSO, human SO) (Homo sapiens; R529M/Y400N) (protein)
chain: ESTHIYTKEEVSSHTSPETGIWVTLGSEVFDVTEFVDLHPGGPSKLMLAAGGPLEPFWALYAVHNQSHVRELLAQYKIGELNPEDKVAPTVETSDPYADDPVRHPALKVNSQRPFNAEPPPELLTENYITPNPIFFTRNHLPVPNLDPDTYRLHVVGAPGGQSLSLSLDDLHNFPRYEITVTLQCAGNRRSEMTQVKEVKGLEWRTGAISTARWAGARLCDVLAQAGHQLCETEAHVCFEGLDSDPTGTAYGASIPLARAMDPEAEVLLAYEMNGQPLPRDHGFPVRVVVPGVVGARHVKWLGRVSVQPEESYSHWQRRDNKGFSPSVDWETVDFDSAPSIQELPVQSAITEPRDGETVESGEVTIKGYAWSGGGRAVIRVDVSLDGGLTWQVAKLDGEEQRPRKAWAWRLWQLKAPVPAGQKELNIVCKAVDDGYNVQPDTVAPIWNLMGVLSNAWHRVHVYVSP
For B3, in the data set “purified protein [5]”, the Km worked out at 42990 µM and the turnover number (kcat) worked out at 1.42 s⁻¹.

B4: human sulfite oxidase (HSO, human SO) (Homo sapiens; Y400N) (protein)
chain: ESTHIYTKEEVSSHTSPETGIWVTLGSEVFDVTEFVDLHPGGPSKLMLAAGGPLEPFWALYAVHNQSHVRELLAQYKIGELNPEDKVAPTVETSDPYADDPVRHPALKVNSQRPFNAEPPPELLTENYITPNPIFFTRNHLPVPNLDPDTYRLHVVGAPGGQSLSLSLDDLHNFPRYEITVTLQCAGNRRSEMTQVKEVKGLEWRTGAISTARWAGARLCDVLAQAGHQLCETEAHVCFEGLDSDPTGTAYGASIPLARAMDPEAEVLLAYEMNGQPLPRDHGFPVRVVVPGVVGARHVKWLGRVSVQPEESYSHWQRRDNKGFSPSVDWETVDFDSAPSIQELPVQSAITEPRDGETVESGEVTIKGYAWSGGGRAVIRVDVSLDGGLTWQVAKLDGEEQRPRKAWAWRLWQLKAPVPAGQKELNIVCKAVDDGYNVQPDTVAPIWNLRGVLSNAWHRVHVYVSP
With B4, in the data set “purified protein [5]”, the Michaelis-Menten constant (Km) worked out at 850 µM and the kcat worked out at 16.91 s⁻¹.
